Source: ChEMBL document CHEMBL4371095, “Triazole-Based Inhibitors of the Wnt/β-Catenin Signaling Pathway Improve Glucose and Lipid Metabolisms in Diet-Induced Obese Mice” (J Med Chem, 2019)
Calls of active or inactive are those of the source. No cut-off for these calls is given here.

Experiments:
[1] = Inhibition of Wnt3a activated Wnt/beta-catenin signaling (unknown origin) expressed in HEK293 cells harboring TCF/LEF-responsive luciferase preincubated with cells followed by Wnt3a addition and measured after 24 hrs by luciferase reporter gene assay; type: cell-based; conditions: Homo sapiens
In short: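 HEK293 cells stably carrying TOPFlash/GFP were plated at 2000/well in DMEM with 10% FBS and kept overnight at 37 °C. Compound was pin-transferred, then recombinant human Wnt-3a was added (200 ng/mL working stock). After 24 h at 37 °C, ONE-Glo luminescence was read after 30 min. IC50 is mean ± SE from three independent experiments.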

HEK293 [2] = assay: Growth inhibition of HEK293 cells harboring Wnt after 24 hrs by CellTiter-Fluor assay; type: cell-based; conditions: human, hek293, 24 h
In short: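 HEK293 cells stably carrying the TOPFlash reporter were plated at 2000/well in DMEM with 10% FBS and incubated overnight. Compound was added with recombinant human Wnt-3a, then incubated 24 h at 37 °C. CellTiter-Fluor reagent was added and fluorescence read after 30 min at 37 °C.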

Axin-1 (Homo sapiens) = Axin-1 (Homo sapiens) (UniProt O15169); assay: Stabilization of Axin1 in human HuH7 cells assessed as decrease in lipid accumulation at 5 uM after 36 hrs by nile red staining based fluorescence microscopic method; type: cell-based
Axin-1 (Homo sapiens), sequence (O15169 whole entry): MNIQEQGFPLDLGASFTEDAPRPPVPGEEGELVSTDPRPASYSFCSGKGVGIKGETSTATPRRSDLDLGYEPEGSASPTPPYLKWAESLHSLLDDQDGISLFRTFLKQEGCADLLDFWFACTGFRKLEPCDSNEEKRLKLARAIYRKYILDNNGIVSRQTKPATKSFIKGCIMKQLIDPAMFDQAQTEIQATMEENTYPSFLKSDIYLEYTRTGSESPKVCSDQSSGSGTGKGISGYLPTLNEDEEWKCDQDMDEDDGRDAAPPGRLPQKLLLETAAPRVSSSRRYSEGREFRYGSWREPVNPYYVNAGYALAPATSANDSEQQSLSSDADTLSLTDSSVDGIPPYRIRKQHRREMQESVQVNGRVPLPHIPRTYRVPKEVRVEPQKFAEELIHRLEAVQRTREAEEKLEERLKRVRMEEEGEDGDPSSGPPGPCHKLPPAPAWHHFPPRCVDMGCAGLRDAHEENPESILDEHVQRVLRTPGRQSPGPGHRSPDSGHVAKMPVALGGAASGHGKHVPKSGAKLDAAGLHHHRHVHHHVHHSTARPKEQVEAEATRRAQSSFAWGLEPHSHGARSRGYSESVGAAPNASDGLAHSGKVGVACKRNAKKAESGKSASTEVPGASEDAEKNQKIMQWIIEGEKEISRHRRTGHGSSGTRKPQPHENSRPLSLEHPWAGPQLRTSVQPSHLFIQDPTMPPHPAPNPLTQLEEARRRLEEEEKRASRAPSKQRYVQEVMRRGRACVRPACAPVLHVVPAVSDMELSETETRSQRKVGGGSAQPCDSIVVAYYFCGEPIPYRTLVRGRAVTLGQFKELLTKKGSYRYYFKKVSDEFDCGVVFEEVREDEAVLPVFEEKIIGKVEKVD
In short: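 Huh7 cells on collagen I-coated coverslips were treated with 5 μM compound for 36 h, then with 200 μM sodium oleate for a further 12–16 h. Cells were stained with 1 μM Nile red in HBSS for 10 min at 37 °C in the dark and imaged by fluorescence microscopy at 552/636 nm.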

HEK293 [3] = assay: Growth inhibition of unstimulated HEK293 cells up to 100 uM after 72 hrs by CellTiter-Fluor assay; type: cell-based; conditions: human, hek293, 72 h
In short: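 Unstimulated HEK293 cells were plated at 3.5×10^5/well and grown for 24 h, then incubated with compound for 72 h. Viability was read with CellTiter-Fluor.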

[4] = Oral bioavailability in mouse; type: ADME, organism-based; conditions: in vivo
HEK293 [5] = assay: Inhibition of LiCl-activated Wnt/beta-catenin/Axin signaling (unknown origin) expressed in HEK293 cells assessed as degradation of beta-catenin by measuring decrease in beta-catenin protein expression after 24 hrs by Western blot method; type: cell-based; conditions: Homo sapiens
In short: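 HEK293 cells were treated with compound in the presence of lithium chloride for 24 h. Lysis buffer contained 10 mM HEPES, 100 μM EDTA, 10 mM KCl, 0.5% NP40 and inhibitors. Protein was quantified by BCA, resolved on 10% SDS-PAGE, and immunoblotted for β-catenin.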

SMILES | IC50 [1] | growth inhibition (GI) (HEK293 [2]) | further results
Cc1cccc(-n2nnc(C(=O)Nc3ccc4ccccc4n3)c2C)c1C | 140 nM | Non-Toxic | 
Cc1ccccc1-n1nnc(C(=O)Nc2ccc3cc(CN4CCCCC4)ccc3n2)c1C | 1200 nM | Non-Toxic | 
Cc1c(C(=O)Nc2ccc3ccccc3n2)nnn1-c1ccccc1C#N | 34 nM | Non-Toxic | 
Cc1ccccc1-n1nnc(C(=O)Nc2ccc3cc(Br)ccc3n2)c1C | 830 nM | Non-Toxic | 
Cc1ccccc1-n1nnc(C(=O)Nc2ccc3ccccc3c2)c1C | 4900 nM | Non-Toxic | 
Cc1cccc(-n2nnc(C(=O)Nc3ccc4ccccc4n3)c2C)c1 | > 10000 nM | Non-Toxic | 
COc1ccccc1-n1nnc(C(=O)Nc2ccc3ccccc3n2)c1C | 18 nM | Non-Toxic | 
CCc1c(C(=O)Nc2ccc3ccccc3n2)nnn1-c1ccccc1F | 4.7 nM | Non-Toxic | 
Cc1ccc(-n2nnc(C(=O)Nc3ccc4ccccc4n3)c2C)c(C)c1 | 270 nM | Non-Toxic | 
Cc1c(C(=O)Nc2ccc3ccccc3n2)nnn1-c1ccccc1Br | 7.6 nM | Non-Toxic | 
Cc1ccc(-n2nnc(C(=O)Nc3ccc4ccccc4n3)c2C)cc1 | > 10000 nM | Non-Toxic | 
Oc1nc(-c2ccc(C(F)(F)F)cc2)nc2c1CSCC2 |  |  | Activity (Axin-1 (Homo sapiens)): Active
CC(C)c1c(C(=O)Nc2ccc3ccccc3n2)nnn1-c1ccccc1F | 25 nM | Non-Toxic | 
Cc1c(C(=O)Nc2ccc3ccccc3n2)nnn1-c1ccccc1-c1ccccc1 | 390 nM | Non-Toxic | 
Cc1c(C(=O)Nc2ccc3ccccc3n2)nnn1-c1ccccc1F | 1.2 nM | Non-Toxic | growth inhibition (GI) (HEK293 [3]): Toxic
Cc1cc(/C=C/c2ccc3cc(N(C)C)ccc3[n+]2C)c(C)n1-c1ccccc1 [PYRVINIUM] | 750 nM |  | bioavailability [4]: < 1%
Cc1ccccc1-n1nnc(C(=O)Nc2ccc3cc(CN4CCOCC4)ccc3n2)c1C | 1300 nM | Non-Toxic | 
Cc1c(C(=O)Nc2ccc3ccccc3n2)nnn1-c1ccccc1N1CCOCC1 | 1900 nM | Non-Toxic | 
CC(=O)c1ccccc1-n1nnc(C(=O)Nc2ccc3ccccc3n2)c1C | 8800 nM | Non-Toxic | 
Cc1c(C(=O)Nc2ccc3ccccc3n2)nnn1-c1cccc2ccccc12 | 5500 nM | Non-Toxic | inhibition (HEK293 [5]): inactive
Cc1c(C(=O)Nc2ccc3ccccc3n2)nnn1-c1ccccc1C(N)=O | > 10000 nM | Non-Toxic | 
Cc1ccccc1-n1nnc(C(=O)Nc2ccc3cc(CN4CCSCC4)ccc3n2)c1C | 230 nM | Non-Toxic | 
